Measurements reported in ChEMBL document CHEMBL1122156, “A comparison of the inhibitory action of 5-(substituted-benzyl)-2,4-diaminopyrimidines on dihydrofolate reductase from chicken liver with that from bovine liver” (J Med Chem, 1982).

How the values were obtained:
[1] = molecular target: T1, Dihydrofolate reductase (Gallus gallus) (UniProt P00378)
T1 sequence (whole entry): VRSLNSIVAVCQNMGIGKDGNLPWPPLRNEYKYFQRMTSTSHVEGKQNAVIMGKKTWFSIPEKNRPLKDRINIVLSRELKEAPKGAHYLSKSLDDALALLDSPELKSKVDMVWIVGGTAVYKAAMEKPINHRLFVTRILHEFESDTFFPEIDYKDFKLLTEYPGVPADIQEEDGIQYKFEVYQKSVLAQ

[2] = molecular target: T2, Dihydrofolate reductase (Bos taurus) (UniProt P00376); assay: Inhibitory activity against bovine liver Dihydrofolate reductase at pH 7.2.
T2 sequence (whole entry): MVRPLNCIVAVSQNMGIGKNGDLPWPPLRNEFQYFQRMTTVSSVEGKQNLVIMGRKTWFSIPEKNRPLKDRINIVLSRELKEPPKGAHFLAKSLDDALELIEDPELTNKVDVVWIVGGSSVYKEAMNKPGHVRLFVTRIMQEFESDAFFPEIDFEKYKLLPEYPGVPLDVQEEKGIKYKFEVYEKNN
Method in brief: (§1)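 DHFR from chicken liver and from bovine liver, each assayed at pH 7.2 by the group's earlier-reported inhibition procedure. Potency is expressed as an apparent inhibition constant, reported as log(1/Ki app).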

[3] = molecular target: T2, Dihydrofolate reductase (Bos taurus)
[4] = molecular target: T1, Dihydrofolate reductase (Gallus gallus); assay: Inhibitory activity against chicken Dihydrofolate reductase at pH 7.2.
Method in brief: as §1

COCCOc1c(OC)cc(Cc2cnc(N)nc2N)cc1OC
Log 1/Ki app [1]: 3.64

CC(=O)Nc1ccc(Cc2cnc(N)nc2N)cc1
Log 1/Ki app [1]: 4.26

Nc1ncc(Cc2cc(O)cc(O)c2)c(N)n1
Log 1/Ki app [2]: 3.39

Nc1ncc(Cc2ccccc2)c(N)n1
Log 1/Ki app [1]: 4.71

Nc1ncc(Cc2cccc(F)c2)c(N)n1
Log 1/Ki app [1]: 4.7

Nc1ncc(Cc2ccc(OC(F)(F)F)cc2)c(N)n1
Log 1/Ki app [1]: 4.26
Log 1/Ki app [3]: 5.42

Nc1ncc(Cc2ccc([N+](=O)[O-])cc2)c(N)n1
Log 1/Ki app [1]: 4.37

COc1ccc(Cc2cnc(N)nc2N)cc1OC
Log 1/Ki app [1]: 4.46
Log 1/Ki app [3]: 5.66

Cc1cccc(Cc2cnc(N)nc2N)c1
Log 1/Ki app [1]: 4.72

CCCCCCCOc1ccc(Cc2cnc(N)nc2N)cc1
Log 1/Ki app [2]: 5.45

COCCOc1cccc(Cc2cnc(N)nc2N)c1
Log 1/Ki app [2]: 5.58
Log 1/Ki app [4]: 4.83

Nc1ncc(Cc2cccc(I)c2)c(N)n1
Log 1/Ki app [1]: 4.79
Log 1/Ki app [3]: 6.15

Nc1ncc(Cc2ccc(F)cc2)c(N)n1
Log 1/Ki app [1]: 4.79

CCCCOCc1cccc(Cc2cnc(N)nc2N)c1
Log 1/Ki app [1]: 5.17

Nc1ncc(Cc2cccc(Cl)c2)c(N)n1
Log 1/Ki app [1]: 5.01

CN(C)c1ccc(Cc2cnc(N)nc2N)cc1
Log 1/Ki app [1]: 4.01

COc1ccc(Cc2cnc(N)nc2N)cc1C(F)(F)F
Log 1/Ki app [1]: 4.99
